Sampled rows, rich in hits. Any-hit rate of the full collection: about 0.29%.
procasp3 activ: activators of human procaspase-3; P42574; recombinant procaspase-3 D3A, Ac-DEVD-pNA absorbance 405 nm; activation, % at 8.5 µM; 330,000 compounds, 0.11% hits; AID 463141;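 active means activation above the mean of all tested compounds plus 3 SD, cut at about 21% in these data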
Target sequence (P42574 whole entry D9A/D28A/D175A): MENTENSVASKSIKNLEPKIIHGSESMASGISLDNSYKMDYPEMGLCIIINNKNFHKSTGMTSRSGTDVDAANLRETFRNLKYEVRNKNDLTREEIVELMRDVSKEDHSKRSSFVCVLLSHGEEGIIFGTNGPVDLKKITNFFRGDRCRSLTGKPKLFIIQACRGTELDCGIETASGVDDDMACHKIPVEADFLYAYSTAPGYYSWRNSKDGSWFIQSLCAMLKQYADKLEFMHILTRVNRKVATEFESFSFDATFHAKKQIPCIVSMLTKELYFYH
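Assay system: Autoprocessing-dead procaspase-3 D3A mutant enzyme; also added: Ac-DEVD-pNA; doses: one concentration, 8.5 µM nominal, 0.8% DMSO; times: 1 h compound preincubation, 2 h substrate hydrolysis at 25 °C; technique: 405 nm absorbance of p-nitroaniline, reads at 0 and 120 min; measure: % activation between DMSO and enzyme-spiked controls; repeats: single replicate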
PKA-R2B activ: PKA-R2B complex activation | P22694+P31323 | activation, % at 11.4 µM | PKA-R2B holoenzyme dissociation, Cy5-IP20 fluorescence polarization; R2B truncated from residue 108, S112A mutant; 0% DMSO only, 100% 113 µM cGMP | 340,000 compounds, 0.079% hits | AID 504700;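 active means activation above a cutoff set at the mean over all compounds plus 3 SD, cut at about 18% in these data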;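 further: higher means more holoenzyme dissociation and a rise in polarization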
Target sequence (P31323 whole entry, looked up, other chains not shown, the tested form may be a part): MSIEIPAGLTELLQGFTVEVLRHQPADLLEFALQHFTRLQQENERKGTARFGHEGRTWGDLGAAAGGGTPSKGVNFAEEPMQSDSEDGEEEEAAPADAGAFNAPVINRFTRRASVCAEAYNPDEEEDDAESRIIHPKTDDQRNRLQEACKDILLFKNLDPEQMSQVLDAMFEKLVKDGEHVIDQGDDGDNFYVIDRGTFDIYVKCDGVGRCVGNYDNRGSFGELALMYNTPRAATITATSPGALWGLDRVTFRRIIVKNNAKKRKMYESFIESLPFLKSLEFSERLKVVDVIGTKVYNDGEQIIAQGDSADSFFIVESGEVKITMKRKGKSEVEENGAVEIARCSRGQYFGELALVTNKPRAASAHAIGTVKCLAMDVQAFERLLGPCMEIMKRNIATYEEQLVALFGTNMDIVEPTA
proCasp7 act: counter-screen for procaspase-3 activators: activators of human procaspase-7; AID 463210; recombinant procaspase-7, Ac-DEVD-pNA absorbance 405 nm; D23A/D198A/D206A triple mutant, cannot self-cleave; scale: DMSO 0, 5 µM enzyme 100; P55210; activation, % at 8.5 µM; 330,000 compounds, 0.093% hits;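 active means percent activation above the screen-wide mean plus 3 SD, cut at about 25% in these data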
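System: Procaspase-7 triple mutant (PC-7 D3A); measure: % activation from two-timepoint absorbance difference, scaled to controls; times: 1 h compound preincubation, 2 h substrate cleavage, 25 °C; also added: Ac-DEVD-pNA substrate, 400 µM as added; measured by: Epi-absorbance of released pNA at 405 nm, two timepoints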
PKA-R1A activ: activates the PKA-R1A holoenzyme complex; P00514+P68181; PKA-R1A dissociation, Cy5-IP20 fluorescence polarization; scaled: DMSO 0%, 113 µM cGMP 100%; activation, % at 11.4 µM; 340,000 compounds, 0.083% hits;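 active means percent activation above the mean of all tested compounds plus 3 SD, cut at about 19% in these data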;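 further: higher means more PKAc released from R1A so a rise in polarization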
R1A FP artifact: fluorescence polarization artifact in PKA-R1A activator counter-screen; shares compounds with PKA-R1A activ; Cy5-IP20 peptide alone, fluorescence polarization artifact counterscreen; activation, % at 11.4 µM; 280 compounds, 7% hits;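 active means mean activation over triplicate runs exceeds the adjusted cutoff derived for the parent primary screen, cut at about 19% in these data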;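 further: no PKA protein present so any polarization rise reflects compound interference; higher means stronger polarization artifact and likely false positive in parent screen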
PKA-R1A confirm: PKA-R1A complex activation, confirmation; activation, % at 11.4 µM; AID 504800; Cy5-IP20 fluorescence polarization, PKA-R1A holoenzyme dissociation; shares compounds with PKA-R1A activ; 280 compounds, 9% hits;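 active means mean activation over replicate wells exceeds the adjusted hit threshold taken from the earlier primary screen, cut at about 20% in these data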
Of the large screens only hits and unclear results are named; the others gave an inactive call (follow-up assays come after a bar, where shown).

O=C(CSc1ccc(-c2ccncc2)nn1)N1CCCC1	none
COc1ccccc1Oc1coc2cc(OCC(N)=O)ccc2c1=O	PKA-R1A activ 19 | R1A FP artifact inactive | PKA-R1A confirm inactive
Cc1ccc(S(=O)(=O)NCCn2cnc([N+](=O)[O-])n2)cc1	PKA-R1A activ 21 | R1A FP artifact inactive | PKA-R1A confirm inactive
COc1cccc(NC(=O)CN(C)C(=O)CCNS(=O)(=O)c2ccc(C)cc2)c1	PKA-R1A activ 19 | R1A FP artifact inactive | PKA-R1A confirm inactive
CCSc1nc2c(c(=O)[nH]1)C(c1cccnc1)C(C(=O)OC)=C(C)N2 (stereo not given)	PKA-R1A activ 20 | R1A FP artifact inactive | PKA-R1A confirm inactive
COc1ccccc1CCC(=O)Nc1ccc(OC)c(S(=O)(=O)N2CCCCC2)c1	none
CCC(C)(C)n1nnnc1C(c1cc2cccc(C)c2[nH]c1=O)N1CCN(C(=O)c2ccco2)CC1 (stereo not given)	PKA-R1A activ 19 | R1A FP artifact inactive | PKA-R1A confirm inactive
Cc1ccc(C(=O)NC2CCCCCCC2)c(Cl)c1	none
COc1ccc(C(=O)Nc2c3c(nn2-c2ccc(Cl)cc2)CS(=O)(=O)C3)cc1	PKA-R1A activ 20 | R1A FP artifact inactive | PKA-R1A confirm inactive
CCN=c1scc(C)n1/N=C/c1cc(Br)c(O)c(OC)c1	none
CCn1cc([N+](=O)[O-])c(C(=O)Nc2c(C)nn(Cc3cccc(F)c3)c2C)n1	PKA-R1A activ 19 | R1A FP artifact inactive | PKA-R1A confirm inactive
CCC(=O)Nc1ccc(C(=O)NNC(=O)COc2cccc(C)c2)cc1	PKA-R1A activ 20 | R1A FP artifact inactive | PKA-R1A confirm inactive
CCOC(=O)c1cc(-c2ccccc2C)nn1Cc1cc(C)no1	none
CCn1c(SCC(=O)Nc2nccs2)nnc1-c1cc2cccc(OC)c2o1	none (no result: procasp3 activ, proCasp7 act)
Cc1nc(-c2ccccc2)sc1C1(C)CC(c2ccc(OC(F)(F)F)cc2)=NO1 (stereo not given)	PKA-R1A activ 19 | R1A FP artifact inactive | PKA-R1A confirm inactive
COc1ccccc1NC(=O)C/C(N)=N/OCC(=O)Nc1cccc(Cl)c1	none
O=C(NCc1ccco1)C1CC2CCC1C2 (stereo not given)	PKA-R1A activ 20 | R1A FP artifact inactive | PKA-R1A confirm inactive
CCCNC(=O)COc1ccc2c(=O)c(Oc3ccccc3F)coc2c1	none
O=C(O)c1nn(CC(=O)N2CCC(Cc3ccccc3)CC2)c(=O)c2ccccc12	PKA-R1A activ 21 | R1A FP artifact inactive | PKA-R1A confirm inactive
Cc1ccnc(SCc2cc(=O)c(OC(=O)c3cc([N+](=O)[O-])ccc3Cl)co2)n1	PKA-R1A activ 19 | R1A FP artifact inactive | PKA-R1A confirm inactive
CCOc1ccc(NC(=O)CN(C)C(=O)CCNC(=O)c2ccco2)cc1OCC	PKA-R1A activ 19 | R1A FP artifact inactive | PKA-R1A confirm inactive
NC(=O)c1ccc(NC(=O)COC(=O)/C=C/c2cn(-c3ccccc3)nc2-c2cccnc2)cc1	none
COc1ccc(/C=C2\SC(=S)N(CC3CCCO3)C2=O)cc1 (stereo not given)	none
Cc1cc(NC(=O)CSCC(=O)OCC(=O)Nc2cc(C)c(C)cc2[N+](=O)[O-])no1	PKA-R1A activ 20 | R1A FP artifact inactive | PKA-R1A confirm inactive
Cc1c(Br)cc(C(=O)NC2CCCCC2)c(C)c1C	PKA-R1A activ 23 | R1A FP artifact inactive | PKA-R1A confirm inactive
CCc1cc(Cn2nc(-c3ccccc3C)cc2C(=O)O)on1	PKA-R1A activ 19 | R1A FP artifact inactive | PKA-R1A confirm inactive
COc1ccc(C2C(C#N)=C(N)OC(C(C)(C)C)=C2C#N)cc1OC (stereo not given)	PKA-R1A activ 20 | R1A FP artifact inactive | PKA-R1A confirm inactive
CNC(=O)COc1ncnc2scc(-c3ccc(F)cc3)c12	PKA-R1A activ 19 | R1A FP artifact inactive | PKA-R1A confirm inactive
Cc1cc(O)c(C(C)C)cc1NC(=O)c1cccc(Cl)c1	none
COc1ccccc1CCNC(=O)C(=O)c1cn(CC(=O)N2CCOCC2)c2ccccc12	PKA-R1A activ 19 | R1A FP artifact inactive | PKA-R1A confirm inactive
COc1ccccc1-c1cc(C(=O)Nc2cccnc2)no1	PKA-R1A activ 19 | R1A FP artifact inactive | PKA-R1A confirm inactive
CC1CN(C(=O)c2c([N+](=O)[O-])cnn2C)CC(C)O1 (stereo not given)	none
COc1ccc(C(=O)Nc2c3c(nn2-c2ccc([N+](=O)[O-])cc2)CS(=O)(=O)C3)cc1	none
O=C(CSc1ccc(-c2ccncc2)nn1)N1CCCCC1	PKA-R1A activ 19 | R1A FP artifact inactive | PKA-R1A confirm inactive
COc1ccccc1CNC(=O)C(=O)c1cn(CC(=O)N2CCCC2)c2ccccc12	none
O=C(NCc1ccccc1)c1onc(CSc2ccc(Cl)cc2)c1C(=O)NCc1ccccc1	none
NC(=O)C1CCN(C(=O)C(=O)c2cn(CC(=O)N3CCCC3)c3ccccc23)CC1	PKA-R1A activ 20 | R1A FP artifact inactive | PKA-R1A confirm inactive
CN(C)c1ccc(C(=O)NCCCSc2ccccc2)cc1	PKA-R1A activ 20 | R1A FP artifact inactive | PKA-R1A confirm inactive
COP(=O)(c1ccc(N(C)C)cc1)C(O)c1ccccc1 (stereo not given)	none
CN(C)CCNC(=O)c1c(CSc2ccc(Cl)cc2)noc1C(=O)NCc1ccccc1	PKA-R1A activ 20 | R1A FP artifact inactive | PKA-R1A confirm inactive
Cc1cccc(OCC(=O)Nc2ccccc2N2CCCCC2)c1	none
CCOc1ccc(S(=O)(=O)N(C)C)cc1-c1nc2c(C(C)(C)C)nn(C)c2c(=O)[nH]1	none
O=C(Nc1ccc(S(=O)(=O)N2CCCC2)cc1)c1cccnc1Cl	none
Cc1nnc(-c2cnn(C)c2N)n1CCCN(C)C	none
O=[N+]([O-])c1cccc(-c2nc(-c3ccccc3)no2)c1	none
CCCCS(=O)(=O)N1CCCC(C(=O)NCCc2ccccc2)C1 (stereo not given)	none
COc1ccc(/C=C(\C#N)C(=O)OCCNC(=O)c2ccncc2)cc1	PKA-R1A activ 20 | R1A FP artifact inactive | PKA-R1A confirm inactive
CCCC1=NN(c2ccc([N+](=O)[O-])cc2)C(=O)/C1=C/N(C)C	PKA-R1A activ 19 | R1A FP artifact inactive | PKA-R1A confirm inactive
C/C(=N\NC(=O)c1csc(C)c1C)c1ccc(Cl)s1	none
C/C(=N\NC(=O)c1ccoc1C)c1ccc(Cl)s1	PKA-R1A activ 20 | R1A FP artifact inactive | PKA-R1A confirm inactive

Screening data as filed in PubChem BioAssay.
